Assay results from ChEMBL document CHEMBL4765336, “Discovery of coumarin derivatives as potent and selective cyclin-dependent kinase 9 (CDK9) inhibitors with high antitumour activity” (Eur J Med Chem, 2020).

Experiments:
[1] = molecular target: CDK9/cyclin T1 (Homo sapiens, UniProt P50750); test: Inhibition of CDK9/Cyclin T1 (unknown origin) preincubated for 20 mins followed by ATP addition and measured after 120 mins in presence of [33P-gamma] ATP by hotspot kinase assay; format: protein-complex assay
Sequence of CDK9/cyclin T1 (O60563 whole entry): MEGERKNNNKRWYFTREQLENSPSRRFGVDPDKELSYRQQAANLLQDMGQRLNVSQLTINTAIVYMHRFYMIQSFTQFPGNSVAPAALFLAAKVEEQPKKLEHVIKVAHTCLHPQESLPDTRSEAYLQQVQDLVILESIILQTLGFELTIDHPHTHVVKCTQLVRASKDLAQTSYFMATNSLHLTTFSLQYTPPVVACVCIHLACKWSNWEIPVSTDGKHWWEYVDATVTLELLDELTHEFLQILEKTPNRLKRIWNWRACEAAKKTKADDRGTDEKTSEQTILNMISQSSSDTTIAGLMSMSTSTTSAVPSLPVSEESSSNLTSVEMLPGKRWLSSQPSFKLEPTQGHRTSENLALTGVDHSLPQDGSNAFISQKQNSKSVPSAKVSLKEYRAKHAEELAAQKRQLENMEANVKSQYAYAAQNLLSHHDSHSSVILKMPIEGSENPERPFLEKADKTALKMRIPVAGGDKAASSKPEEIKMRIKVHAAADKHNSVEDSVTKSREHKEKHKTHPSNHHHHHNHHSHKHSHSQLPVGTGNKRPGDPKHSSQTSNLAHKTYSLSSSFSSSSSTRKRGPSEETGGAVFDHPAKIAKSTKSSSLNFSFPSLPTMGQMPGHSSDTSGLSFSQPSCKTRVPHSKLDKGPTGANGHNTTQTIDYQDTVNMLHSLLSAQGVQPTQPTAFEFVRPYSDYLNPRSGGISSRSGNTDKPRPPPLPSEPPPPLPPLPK
Sequence of CDK9/cyclin T1 (P50750 whole entry): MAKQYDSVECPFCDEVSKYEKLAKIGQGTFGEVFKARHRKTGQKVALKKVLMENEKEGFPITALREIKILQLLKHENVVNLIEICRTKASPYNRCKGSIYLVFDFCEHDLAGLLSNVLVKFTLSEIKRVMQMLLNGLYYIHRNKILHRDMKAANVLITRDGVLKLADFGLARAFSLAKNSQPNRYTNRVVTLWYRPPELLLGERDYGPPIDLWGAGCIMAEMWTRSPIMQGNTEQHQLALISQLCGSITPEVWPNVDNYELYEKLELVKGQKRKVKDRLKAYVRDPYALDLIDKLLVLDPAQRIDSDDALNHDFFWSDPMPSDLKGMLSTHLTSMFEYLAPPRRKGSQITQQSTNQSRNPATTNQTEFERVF

[2] = molecular target: CDK2/Cyclin A2 (Homo sapiens, UniProt P24941); test: Inhibition of CDK2/Cyclin A (unknown origin) preincubated for 20 mins followed by ATP addition and measured after 120 mins in presence of [33P-gamma] ATP by hotspot kinase assay; format: protein-complex assay
In short: (§1)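 Radiometric filter-binding assay: kinase and substrate in 20 mM Hepes pH 7.5, 10 mM MgCl2, 1 mM EGTA, 0.02% Brij35, 0.02 mg/mL BSA, 0.1 mM Na3VO4, 2 mM DTT, 1% DMSO. Compound (top 1/10/27 μM, 3-fold serial dilutions) preincubated 20 min at 25 °C. ATP plus [γ-33P]ATP added to 10 μM final, reacted 120 min at 25 °C. IC50 from curve fit, duplicate mean.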

[3] = tested on: MV4-11; test: Antiproliferative activity against human MV4-11 cells assessed as inhibition of cell growth incubated for 72 hrs by Celltiter-Glo luminescent assay; format: functional, cell-based; conditions: MV4-11, 72 h
In short: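 Cells seeded in growth medium and held overnight at 37 °C; medium-only wells served as background. DMSO stocks were diluted in medium to 3× final and added; cells incubated 72 h at 37 °C, 5% CO2. Viability read by CellTiter-Glo luminescence after 60 min at room temperature. IC50 from curve fit, mean of duplicate.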

[4] = molecular target: CDK2/Cyclin A2 (Homo sapiens) (UniProt P24941+P20248); test: Inhibition of CDK2/Cyclin A (unknown origin) assessed as enzyme activity at 1 uM preincubated for 20 mins followed by ATP addition and measured after 120 mins in presence of [33P-gamma] ATP by hotspot kinase assay relative to control; format: protein-complex assay; design: scale not given: the % may be the effect or the level left; conditions: time 140.0 min
In short: (§2)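 Radiometric filter-binding kinase assay, buffer pH 7.5 with 10 mM MgCl2 and 1% DMSO. Compound tested at a single 1.0 μM, preincubated 20 min at 25 °C. Reaction started with ATP/[γ-33P]ATP at 10 μM final, run 120 min at 25 °C. Remaining % enzyme activity reported, n=2.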

[5] = molecular target: CDK9/cyclin T1 (Homo sapiens) (UniProt O60563+P50750); test: Inhibition of CDK9/Cyclin T1 (unknown origin) assessed as enzyme activity at 1 uM preincubated for 20 mins followed by ATP addition and measured after 120 mins in presence of [33P-gamma] ATP by hotspot kinase assay relative to control; format: protein-complex assay; design: scale not given: the % may be the effect or the level left; conditions: time 140.0 min; in short: as §2
[6] = tested on: MV4-11; test: Antitumor activity against human MV4-11 cells xenografted in Balb/c nude mouse assessed as reduction in tumor volume at 40 mg/kg, iv administered once daily for 21 days (reference value: 1.00 g); format: functional; conditions: time 21 day
[7] = species: Homo sapiens; test: Selectivity index, ratio of IC50 for CDK2/Cyclin A (unknown origin) to IC50 for CDK9/Cyclin T1 (unknown origin)
[8] = molecular target: CDK9/Cyclin K (Homo sapiens, UniProt P50750); test: Inhibition of CDK9/Cyclin K (unknown origin) preincubated for 20 mins followed by ATP addition and measured after 120 mins in presence of [33P-gamma] ATP by hotspot kinase assay; format: protein-complex assay
Sequence of CDK9/Cyclin K (P50750 whole entry): as above
Sequence of CDK9/Cyclin K (O75909 whole entry, further chain): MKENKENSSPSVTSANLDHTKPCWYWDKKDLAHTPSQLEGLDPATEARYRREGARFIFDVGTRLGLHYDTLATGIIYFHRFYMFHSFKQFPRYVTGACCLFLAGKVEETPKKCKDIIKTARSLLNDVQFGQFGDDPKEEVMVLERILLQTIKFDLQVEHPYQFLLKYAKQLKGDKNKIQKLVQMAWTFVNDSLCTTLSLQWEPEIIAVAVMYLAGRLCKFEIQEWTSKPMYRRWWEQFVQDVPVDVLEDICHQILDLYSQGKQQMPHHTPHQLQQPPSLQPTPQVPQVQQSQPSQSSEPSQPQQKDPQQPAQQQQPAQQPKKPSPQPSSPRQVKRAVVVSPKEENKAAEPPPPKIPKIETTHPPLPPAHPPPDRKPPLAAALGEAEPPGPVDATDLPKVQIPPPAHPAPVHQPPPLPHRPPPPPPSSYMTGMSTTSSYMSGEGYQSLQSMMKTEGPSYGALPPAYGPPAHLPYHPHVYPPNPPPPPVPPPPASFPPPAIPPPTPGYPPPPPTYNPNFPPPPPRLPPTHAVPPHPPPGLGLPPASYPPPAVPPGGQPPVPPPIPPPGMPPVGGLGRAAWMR
In short: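 HotSpot radioisotope filter-binding assay. Kinase and substrate were mixed at room temperature in 20 mM Hepes pH 7.5 with 10 mM MgCl2, 1 mM EGTA, 0.02% Brij35, 0.02 mg/mL BSA, 0.1 mM Na3VO4, 2 mM DTT and 1% DMSO. Compound was added in a 3-fold dilution series starting at 1, 10 or 27 μM and preincubated 20 min at 25 °C. ATP plus [γ-33P]ATP (10 μM final) was then added for 120 min at 25 °C. IC50 from curve fit, duplicate mean.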

[9] = molecular target: Cyclin-dependent kinase 7/ cyclin H (Homo sapiens, UniProt P50613); test: Inhibition of CDK7/Cyclin H (unknown origin) preincubated for 20 mins followed by ATP addition and measured after 120 mins in presence of [33P-gamma] ATP by hotspot kinase assay; format: protein-complex assay; in short: as §1
Sequence of Cyclin-dependent kinase 7/ cyclin H (P51946 whole entry): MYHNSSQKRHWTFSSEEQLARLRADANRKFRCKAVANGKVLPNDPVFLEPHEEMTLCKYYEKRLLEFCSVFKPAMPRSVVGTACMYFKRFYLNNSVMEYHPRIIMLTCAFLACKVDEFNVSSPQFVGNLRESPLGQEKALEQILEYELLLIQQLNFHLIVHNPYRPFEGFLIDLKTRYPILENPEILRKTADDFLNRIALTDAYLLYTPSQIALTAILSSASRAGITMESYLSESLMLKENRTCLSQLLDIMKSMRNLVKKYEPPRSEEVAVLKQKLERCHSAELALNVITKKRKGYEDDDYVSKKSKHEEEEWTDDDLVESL
Sequence of Cyclin-dependent kinase 7/ cyclin H (P50613 whole entry): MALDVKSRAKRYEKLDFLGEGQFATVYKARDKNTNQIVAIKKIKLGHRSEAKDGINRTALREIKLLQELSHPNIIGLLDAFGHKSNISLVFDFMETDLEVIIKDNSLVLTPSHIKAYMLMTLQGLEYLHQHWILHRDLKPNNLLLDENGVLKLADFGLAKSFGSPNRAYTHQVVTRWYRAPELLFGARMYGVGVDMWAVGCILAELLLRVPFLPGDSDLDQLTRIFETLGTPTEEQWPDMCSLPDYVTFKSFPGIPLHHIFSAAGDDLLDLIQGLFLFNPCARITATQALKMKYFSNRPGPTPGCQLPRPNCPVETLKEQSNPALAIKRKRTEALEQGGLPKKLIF

[10] = Metabolic stability in human liver microsomes assessed as half life at 1 uM incubated up to 60 mins in presence of NADPH by LC-MS/MS analysis; format: ADME, Microsome
In short: (§3)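 Liver microsomes (0.5 mg/mL) incubated at 37 °C with compound at 1.0 μM final, 3 mM MgCl2 and 1 mM NADPH in 100 mM PBS pH 7.4. Samples taken at 0, 5, 15, 30, 60 min; remaining parent measured by LC-MS/MS. k = −slope, T1/2 = 0.693/k, CLint = k/microsomal protein concentration. Midazolam served as control.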

[11] = Metabolic stability in human liver microsomes assessed as intrinsic clearance at 1 uM incubated up to 60 mins in presence of NADPH by LC-MS/MS analysis; format: ADME, Microsome; conditions: read-out: CLH; in short: as §3
[12] = Metabolic stability in monkey liver microsomes assessed as half life at 1 uM incubated up to 60 mins in presence of NADPH by LC-MS/MS analysis; format: ADME, Macaca mulatta, Microsome; conditions: rhesus monkey; in short: as §3
[13] = Metabolic stability in monkey liver microsomes assessed as intrinsic clearance at 1 uM incubated up to 60 mins in presence of NADPH by LC-MS/MS analysis; format: ADME, Macaca mulatta, Microsome; conditions: rhesus monkey, read-out: CLH; in short: as §3
[14] = Metabolic stability in dog liver microsomes assessed as half life at 1 uM incubated up to 60 mins in presence of NADPH by LC-MS/MS analysis; format: ADME, Canis lupus familiaris, Microsome; in short: as §3
[15] = Metabolic stability in dog liver microsomes assessed as intrinsic clearance at 1 uM incubated up to 60 mins in presence of NADPH by LC-MS/MS analysis; format: ADME, Canis lupus familiaris, Microsome; conditions: read-out: CLH; in short: as §3
[16] = Metabolic stability in rat liver microsomes assessed as half life at 1 uM incubated up to 60 mins in presence of NADPH by LC-MS/MS analysis; format: ADME, Microsome; in short: as §3
[17] = Metabolic stability in rat liver microsomes assessed as intrinsic clearance at 1 uM incubated up to 60 mins in presence of NADPH by LC-MS/MS analysis; format: ADME, Microsome; conditions: read-out: CLH; in short: as §3

SMILES	IC50 [1] [nM]	IC50 [2] [nM]	IC50 [3] [nM]	Activity [4] [%]	also measured
COc1cc(F)ccc1-c1nc(Nc2ccc3c(N4CCOCC4)c(C(C)=O)c(=O)oc3c2)ncc1Cl	3.6	401	1010		
COc1ccccc1-c1ccnc(Nc2ccc3c(C)c(C(C)=O)c(=O)oc3c2)n1	6.5	451	10200		
COc1cc(F)ccc1-c1nc(Nc2ccc3c(N4CCCNCC4)c(C(C)=O)c(=O)oc3c2)ncc1F	1.6	496	420		
COc1ccccc1-c1ccnc(Nc2ccc3c(N4CCCNCC4)cc(=O)oc3c2)n1	11.7	2060	1680		
COc1cc(F)ccc1-c1nc(Nc2ccc3c(N4CCOCC4)cc(=O)oc3c2)ncc1F	1.6		3110	22	
CC(=O)c1c(N2CCOCC2)c2ccc(Nc3cc(-c4ccccc4C(F)(F)F)ncn3)cc2oc1=O					Activity [5]: 106%
COc1cc(F)ccc1-c1nc(Nc2ccc3c(N4CCN(C)CC4)c(C(C)=O)c(=O)oc3c2)ncc1F	1.5	336	400		
COc1cc(F)ccc1-c1ccnc(Nc2ccc3c(N4CCCCC4)c(C(C)=O)c(=O)oc3c2)n1	6.5		730	73.1	
CC(=O)c1c(N2CCOCC2)c2ccc(Nc3cc(-c4ccccc4C)ncn3)cc2oc1=O					Activity [5]: 92.2%
COc1cc(F)ccc1-c1ccnc(Nc2ccc3c(N4CCN(C)CC4)c(C(C)=O)c(=O)oc3c2)n1	16.4		520	74.8	
CC(=O)c1c(N2CCOCC2)c2ccc(Nc3nccc(-c4ccccc4C(F)(F)F)n3)cc2oc1=O	2490				
COc1cc(F)ccc1-c1nc(Nc2ccc3c(N4CCN(C)CC4)c(C(C)=O)c(=O)oc3c2)ncc1Cl	1.7	642	1390		
CCc1ccccc1-c1ccnc(Nc2ccc3c(N4CCOCC4)c(C(C)=O)c(=O)oc3c2)n1	66.5		9840	40.5	
CC(=O)c1c(N2CCOCC2)c2ccc(Nc3nccc(-c4ccccc4)n3)cc2oc1=O	228				
COc1ccc(-c2ccnc(Nc3ccc4c(N5CCOCC5)c(C(C)=O)c(=O)oc4c3)n2)c(OC)c1	54.2		820	46.3	
COc1ccc(-c2ccnc(Nc3ccc4c(N5CCOCC5)c(C(C)=O)c(=O)oc4c3)n2)cc1	81.7		6490	21.6	
CCc1ccccc1-c1cc(Nc2ccc3c(N4CCOCC4)c(C(C)=O)c(=O)oc3c2)ncn1					Activity [5]: 90%
CCN1CCN(c2c(C(C)=O)c(=O)oc3cc(Nc4ncc(F)c(-c5ccc(F)cc5OC)n4)ccc23)CC1	1.2	305	550		
CC(=O)c1c(N2CCOCC2)c2ccc(Nc3nccc(-c4c(F)cccc4F)n3)cc2oc1=O	267		> 10000		
COc1ccc(F)cc1-c1ccnc(Nc2ccc3c(N4CCOCC4)c(C(C)=O)c(=O)oc3c2)n1	21.8		1740	49.6	

SMILES	IC50 [1] [nM]	IC50 [2] [nM]	IC50 [3] [nM]	Activity [4] [%]	also measured
COc1ccccc1-c1cc(Nc2ccc3c(N4CCOCC4)c(C(C)=O)c(=O)oc3c2)ncn1	210	3420	> 10000		
COc1ccccc1-c1ccnc(Nc2ccc3c(N4CCOCC4)cc(=O)oc3c2)n1	47.2		4570	57.9	
COc1ccccc1-c1ccnc(Nc2ccc3c(N4CCNCC4)cc(=O)oc3c2)n1	25.3	3660	1340		
CCC(=O)c1c(N2CCOCC2)c2ccc(Nc3nccc(-c4ccc(F)cc4OC)n3)cc2oc1=O	3.6	1090	430		
CC(=O)c1c(N2CCOCC2)c2ccc(Nc3cc(-c4ccccc4)ncn3)cc2oc1=O					Activity [5]: 104%
Nc1ccn([C@@H]2O[C@H](CO)[C@@H](O)[C@@H]2O)c(=O)n1 [CYTARABINE]					Activity [6]: 0.26 g
COc1ccccc1-c1ccnc(Nc2ccc3c(N4CCOCC4)c(C(C)=O)c(=O)oc3c2)n1	3.1	1280	1010		
COc1cccc(-c2ccnc(Nc3ccc4c(N5CCOCC5)c(C(C)=O)c(=O)oc4c3)n2)c1OC			5070		Activity [5]: 51.7%
CCc1c(N2CCOCC2)c2ccc(Nc3nccc(-c4ccccc4OC)n3)cc2oc1=O	67.3	10900	4720		
CCC(=O)c1c(N2CCOCC2)c2ccc(Nc3ncc(F)c(-c4ccc(F)cc4OC)n3)cc2oc1=O	0.7	338	420		
CC(=O)c1c(C)c2ccc(Nc3nccc(-c4cccnc4)n3)cc2oc1=O	184	1210	12900		Ratio IC50 [7]: 7; IC50 [8]: 235 nM; IC50 [9]: > 27000 nM
Cc1ncc2n1-c1ccc(Cl)cc1C(c1ccccc1F)=NC2 [MIDAZOLAM]					half-life at 1 µM [10]: 12.1 min; microsomal CLint at 1 µM [11]: 287 µL/min/mg; half-life at 1 µM [12]: 6.29 min; microsomal CLint at 1 µM [13]: 551 µL/min/mg; half-life at 1 µM [14]: 2.31 min; microsomal CLint at 1 µM [15]: 1500 µL/min/mg; half-life at 1 µM [16]: 3.82 min; microsomal CLint at 1 µM [17]: 908 µL/min/mg
COc1ccccc1-c1cc(Nc2ccc3c(C)c(C(C)=O)c(=O)oc3c2)ncn1	37.6		> 10000	64.5	
CCN1CCN(c2c(C(C)=O)c(=O)oc3cc(Nc4nccc(-c5ccc(F)cc5OC)n4)ccc23)CC1	10.5		740	61.8	
COc1cccc(F)c1-c1ccnc(Nc2ccc3c(N4CCOCC4)c(C(C)=O)c(=O)oc3c2)n1	13.7		520	58.7	
CC(=O)c1c(N2CCOCC2)c2ccc(Nc3nccc(-c4ccccc4[N+](=O)[O-])n3)cc2oc1=O	2340		> 10000		
COc1cccc(-c2ccnc(Nc3ccc4c(N5CCOCC5)c(C(C)=O)c(=O)oc4c3)n2)c1	18.4		1490	54.1	
CC(=O)c1c(N2CCOCC2)c2ccc(Nc3nccc(-c4ccccc4C)n3)cc2oc1=O	489				
COc1cc(F)ccc1-c1ccnc(Nc2ccc3c(N4CCOCC4)cc(=O)oc3c2)n1	18.2	1330	2280		
